We go through two compounds from ChEMBL document CHEMBL5634098, “Hydrophobicity modulation via the substituents at positions 2 and 4 of 1,3,5-triazine to enhance therapeutic ability against Alzheimer's disease for potent serotonin 5-HT6R agents” (Eur J Med Chem, 2023).

Data set [1] addresses T1, 5-hydroxytryptamine receptor 1A (Homo sapiens, UniProt P08908).
T1 sequence (P08908 whole entry): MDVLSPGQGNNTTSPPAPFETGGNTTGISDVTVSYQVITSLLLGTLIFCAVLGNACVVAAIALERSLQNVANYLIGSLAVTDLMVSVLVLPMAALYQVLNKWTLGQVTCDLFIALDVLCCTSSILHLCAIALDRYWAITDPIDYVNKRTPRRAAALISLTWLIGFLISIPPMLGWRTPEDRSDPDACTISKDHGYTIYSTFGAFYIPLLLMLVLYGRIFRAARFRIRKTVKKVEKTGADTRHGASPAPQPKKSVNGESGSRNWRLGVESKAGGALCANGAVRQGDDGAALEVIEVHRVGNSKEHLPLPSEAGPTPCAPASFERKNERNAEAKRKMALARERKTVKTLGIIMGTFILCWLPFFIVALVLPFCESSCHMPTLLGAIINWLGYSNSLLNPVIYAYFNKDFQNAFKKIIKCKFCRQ
The experiment in a line: Displacement of [3H]-8-OH-DPAT from human 5-HT1A receptor expressed in HEK293 cell membranes assessed as inhibition constant incubated for 1 hr by Microbeta plate reader based analysis. On the set-up: species or system Membrane. (Loss of bound radioactivity is the signal in a displacement assay; it reports binding, not function.)

In data set [2] the target is 5-hydroxytryptamine receptor 2A (Homo sapiens, UniProt P28223). The experiment in a line: Displacement of [3H]-ketanserin from human 5-HT2A receptor expressed in HEK293 cell membranes assessed as inhibition constant incubated for 1 hr by Microbeta plate reader based analysis. On the set-up: species or system Membrane.
In data set [3] the target is 5-hydroxytryptamine receptor 7 (Homo sapiens, UniProt P34969). The experiment in a line: Displacement of [3H]-5-CT from human 5-HT7 receptor expressed in HEK293 cell membranes assessed as inhibition constant incubated for 1 hr by Microbeta plate reader based analysis. The arrangement: species or system Membrane.
The next data set deals with D(2) dopamine receptor (Homo sapiens, UniProt P14416). Kind of data set: Displacement of [3H]-raclopride from human D2 receptor expressed in HEK293 cell membranes assessed as inhibition constant incubated for 1 hr by Microbeta plate reader based analysis. The arrangement: species or system Membrane.
Data set [4] can be described thus: Aqueous solubility of compound at 10 mg boiled for 5 mins and incubated overnight by UV spectroscopy. It counts as physicochemical. The conditions noted are these: aqueous medium.
Data set [5] is described as follows: Drug metabolism in rat liver microsomes assessed as decomposition mediated (R/S)-4-(1-(2,5-dichlorophenoxy)propyl)-6-(4-methylpiperazin-1-yl)-N-phenyl-1,3,5-triazin-2-amine metabolite formation by measuring retention time measured after 120 mins by LC-MS analysis. It is filed as ADME, Microsome. The settings on record: 2 h. Summed up: (§1)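 Phase I: compounds incubated with rat liver microsomes for 120 min at 37 °C; metabolites identified by LC/MS mass spectra against control sample.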
(Microsomes from liver hold many membrane-bound enzymes, among them those of drug oxidation.)

Data set [6] in a line: Drug metabolism in rat liver microsomes assessed as decomposition mediated (R/S)-4-((2-aminoethyl)(hydroxy)amino)-6-(1-(2,5-dichlorophenoxy)propyl)-N-phenyl-1,3,5-triazin-2-amine metabolite formation by measuring retention time measured after 120 mins by LC-MS analysis. It is filed as ADME, Microsome. The conditions noted are these: 2 h. Summed up: as §1
A short description of data set [7]: Permeability of compound at 200 uM incubated for 5 hrs by PAMPA assay. It counts as ADME. The settings on record: read-out: permeability.
A further data set deals with HepG2. Kind of data set: Cytotoxicity against human HepG2 cells assessed as reduction in cell viability at 100 uM incubated for 72 hrs by MTS assay. It is filed as toxicity, cell-based. The conditions noted are these: hepg2, 72 h. Summed up: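 HepG2 hepatoma cells exposed 72 h to compounds at 1, 10, 50 and 100 μM; doxorubicin 1 μM as positive control, 1% DMSO in growth medium as negative control. Viability read by MTS assay, absorbance 490 nm.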
A general note: Tetrazolium assays rely on reduction of a dye to a coloured formazan, in cell work by metabolically active cells.

The nature of data set [8]: Effect on Wistar rat memory assessed as total exploratory time in T2 session at 0.1 mg/kg, ip measured after 60 mins by novel object recognition test (reference value: 31.86 +/- 2.15 sec). The conditions noted are these: in vivo, 1 h. It counts as toxicity, organism-based. Summed up:
(§2)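 Rats given compound i.p. (2 mL/kg; vehicle 1% Tween 80) 60 min before T1 familiarization phase, without MK-801; doses 0.1–3 mg/kg. T2 recognition session 3 min; discrimination index (EB − EA)/(EA + EB) and total exploration time of both objects recorded; n = 6–8; mean ± SEM, one-way ANOVA/Bonferroni.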

Data set [9] is described as follows: Effect on Wistar rat memory assessed as total exploratory time in T2 session at 0.3 mg/kg, ip measured after 60 mins by novel object recognition test (reference value: 31.86 +/- 2.15 sec). It is filed as toxicity, organism-based. The conditions noted are these: in vivo, 1 h. Summed up:
as §2

Data set [10] can be described thus: Effect on Wistar rat memory assessed as total exploratory time in T2 session at 1 mg/kg, ip measured after 60 mins by novel object recognition test (reference value: 31.86 +/- 2.15 sec). It is filed as toxicity, organism-based. The settings on record: in vivo, 1 h. Summed up:
as §2

Data set [11] in a line: Effect on Wistar rat memory assessed as total exploratory time in T2 session at 3 mg/kg, ip measured after 60 mins by novel object recognition test (reference value: 31.86 +/- 2.15 sec). It counts as toxicity, organism-based. The settings on record: in vivo, 1 h. Summed up: as §2
For data set [12], the system named is Rattus norvegicus. The experiment in a line: Reversal of MK-801 induced memory impairment in Wistar rat assessed as total exploratory time at 0.1 mg/kg, ip pretreated for 30 mins followed by MK-801 administration and measured after 30 mins by novel object recognition test (reference value: 39.29 +/- 3.44 sec). It is filed as functional. The settings on record: time 60 min, 1 h.

Data set [13] has as its system Rattus norvegicus. The experiment in a line: Reversal of MK-801 induced memory impairment in Wistar rat assessed as total exploratory time at 0.3 mg/kg, ip pretreated for 30 mins followed by MK-801 administration and measured after 30 mins by novel object recognition test (reference value: 39.29 +/- 3.44 sec). It counts as functional. The conditions noted are these: time 60 min, 1 h.

Data set [14] deals with Rattus norvegicus. The experiment in a line: Reversal of MK-801 induced memory impairment in Wistar rat assessed as total exploratory time at 1 mg/kg, ip pretreated for 30 mins followed by MK-801 administration and measured after 30 mins by novel object recognition test (reference value: 39.29 +/- 3.44 sec). It counts as functional. The conditions noted are these: time 60 min.

Data set [15] deals with Rattus norvegicus. The experiment in a line: Reversal of MK-801 induced memory impairment in Wistar rat assessed as total exploratory time at 3 mg/kg, ip pretreated for 30 mins followed by MK-801 administration and measured after 30 mins by novel object recognition test (reference value: 39.29 +/- 3.44 sec). The conditions noted are these: time 60 min, 1 h. It counts as functional.

Data set [16] can be described thus: Metabolic stability at phase II in rat liver microsomes assessed as compound remaining at 50 uM preincubated for 5 mins followed by UDPGA and NADPH addition and measured after 1 hr by LC-MS analysis. It is filed as ADME, Microsome. The settings on record: time 65 min, read-out: Stability.

Values joined by “and” are separate entries in the source; they are usually repeats but may differ in a detail not shown here. Identical values can stand only once.

In general, Ki refers to the dissociation constant of the complex between target and ligand, obtained from inhibition or displacement. One may read the solubility as the dissolved amount per volume that the medium holds. A low value points to a poorly soluble substance.

Sequence of D(2) dopamine receptor (P14416 whole entry): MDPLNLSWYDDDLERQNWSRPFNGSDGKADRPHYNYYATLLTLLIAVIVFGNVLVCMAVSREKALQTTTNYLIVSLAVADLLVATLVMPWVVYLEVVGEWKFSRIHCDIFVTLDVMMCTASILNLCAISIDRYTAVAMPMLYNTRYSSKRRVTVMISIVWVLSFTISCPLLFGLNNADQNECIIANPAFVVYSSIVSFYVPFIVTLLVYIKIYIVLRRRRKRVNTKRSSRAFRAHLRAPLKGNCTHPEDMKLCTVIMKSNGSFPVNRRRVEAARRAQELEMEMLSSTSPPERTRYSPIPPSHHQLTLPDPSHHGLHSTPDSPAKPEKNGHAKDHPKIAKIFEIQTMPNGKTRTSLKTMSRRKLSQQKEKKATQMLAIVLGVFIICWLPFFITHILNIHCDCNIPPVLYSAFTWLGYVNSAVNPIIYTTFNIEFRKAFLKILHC
Sequence of 5-hydroxytryptamine receptor 7 (P34969 whole entry): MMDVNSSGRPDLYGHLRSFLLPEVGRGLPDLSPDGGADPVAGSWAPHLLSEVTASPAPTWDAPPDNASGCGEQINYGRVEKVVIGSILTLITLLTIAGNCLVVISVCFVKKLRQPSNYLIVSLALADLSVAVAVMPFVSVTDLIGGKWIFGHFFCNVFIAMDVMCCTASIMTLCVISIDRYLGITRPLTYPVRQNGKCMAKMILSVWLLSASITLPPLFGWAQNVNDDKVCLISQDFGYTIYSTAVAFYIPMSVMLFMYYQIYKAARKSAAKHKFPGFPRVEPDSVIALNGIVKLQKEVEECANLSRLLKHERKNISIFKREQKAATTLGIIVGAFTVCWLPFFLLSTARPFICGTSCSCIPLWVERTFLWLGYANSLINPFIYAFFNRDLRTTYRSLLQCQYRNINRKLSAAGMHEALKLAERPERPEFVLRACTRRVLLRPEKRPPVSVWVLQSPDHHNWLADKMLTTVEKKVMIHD
Sequence of 5-hydroxytryptamine receptor 2A (P28223 whole entry): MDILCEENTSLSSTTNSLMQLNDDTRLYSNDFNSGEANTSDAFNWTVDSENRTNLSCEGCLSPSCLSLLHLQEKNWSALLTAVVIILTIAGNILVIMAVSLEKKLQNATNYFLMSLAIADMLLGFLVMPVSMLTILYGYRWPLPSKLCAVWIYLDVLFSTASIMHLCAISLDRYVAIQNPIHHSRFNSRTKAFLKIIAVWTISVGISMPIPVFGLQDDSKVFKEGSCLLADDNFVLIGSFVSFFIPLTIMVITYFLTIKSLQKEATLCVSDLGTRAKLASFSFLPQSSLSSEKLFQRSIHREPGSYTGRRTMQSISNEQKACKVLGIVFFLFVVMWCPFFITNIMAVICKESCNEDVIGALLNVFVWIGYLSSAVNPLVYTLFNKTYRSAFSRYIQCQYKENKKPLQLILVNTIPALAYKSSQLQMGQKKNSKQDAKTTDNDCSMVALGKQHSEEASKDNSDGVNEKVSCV

On to `CCC(Oc1cc(Cl)ccc1Cl)c1nc(Nc2ccccc2)nc(N2CCN(C)CC2)n1` (stereo not drawn), for which the Ki turned out to be 5400 nM in data set [1], 338 nM in data set [2], 2590 nM in data set [3] and 421 nM at D(2) dopamine receptor. In data set [4], the solubility at 5 min is 15 µg/mL and 32 µM. For the same compound, the Retention_time is on record as 3.43 min in data set [5] and 5.67 min in [6].
On to `CCC(Oc1cc(F)ccc1F)c1nc(N)nc(N2CCN(C)CC2)n1` (stereo not drawn), for which the Ki in [1] was found to be 3040 nM; in data set [2], 573 nM; in data set [3], 11500 nM; at D(2) dopamine receptor, 1630 nM. The solubility at 5 min in [4] is 79 µg/mL and 217 µM. Besides, the Papp at 5 h, 200 µM in data set [7] came to 20.6 ×10⁻⁶ cm/s. Moreover, the Activity result in the data set on HepG2 is reported as “Non-Toxic”. The Time in [8] was found to be 38.29 s; in data set [9], 34.63 s; in [10], 39.38 s; in data set [11], 31.63 s; in the data set on Rattus norvegicus [12], 33.25 s; with Rattus norvegicus [13], 31 s. Moreover, the Time with Rattus norvegicus [14] is recorded as 32.57 s; in the data set with Rattus norvegicus [15] it was 27.75 s. Further, the remaining at 1 h, 50 µM in data set [16] stood at 82.6%.
